Laboratory results from ChEMBL document CHEMBL4732217, “Design, synthesis, biological evaluation, and docking studies of novel (imidazol-5-yl)pyrimidine-based derivatives as dual BRAF/p38α inhibitors” (Eur J Med Chem, 2021).

Experiments:
[1] = tested on: Serine/threonine-protein kinase B-raf (Homo sapiens), P15056 [V600E]; experiment: Inhibition of BRAF V600E mutant (unknown origin) at 10 uM using Ser/Thr 03 as substrate after 1 hr in presence of ATP by Z'-LYTE assay relative to control
Procedure, shortened: (§1)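 Run by a commercial kinase profiling service at 100 µM ATP. Single-point screening was followed by 5-point titration (1 nM, 10 nM, 100 nM, 1 µM, 10 µM) for IC50.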

[2] = target: T1, Mitogen-activated protein kinase 14 (Homo sapiens, UniProt Q16539); experiment: Inhibition of p38 alpha (unknown origin) at 10 uM using Ser/Thr 15 as substrate incubated for 1 hr in presence of ATP by Z'-Lyte assay relative to control; procedure, shortened: as §1
T1 sequence (Q16539 whole entry): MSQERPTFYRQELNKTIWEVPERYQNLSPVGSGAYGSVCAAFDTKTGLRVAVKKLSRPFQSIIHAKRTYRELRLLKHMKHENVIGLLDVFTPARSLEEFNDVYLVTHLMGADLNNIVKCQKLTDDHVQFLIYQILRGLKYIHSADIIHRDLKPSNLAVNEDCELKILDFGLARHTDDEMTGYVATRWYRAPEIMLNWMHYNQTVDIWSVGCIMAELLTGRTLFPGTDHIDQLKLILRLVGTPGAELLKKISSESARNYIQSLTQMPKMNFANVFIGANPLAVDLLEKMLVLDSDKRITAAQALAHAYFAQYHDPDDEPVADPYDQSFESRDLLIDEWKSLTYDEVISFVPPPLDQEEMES

[3] = target: T2, Serine/threonine-protein kinase B-raf (Homo sapiens, UniProt P15056, V600E); experiment: Inhibition of BRAF V600E mutant (unknown origin) using Ser/Thr 03 as substrate after 1 hr in presence of ATP by Z'-LYTE assay
T2 sequence (P15056 2-766 V600E limits assumed): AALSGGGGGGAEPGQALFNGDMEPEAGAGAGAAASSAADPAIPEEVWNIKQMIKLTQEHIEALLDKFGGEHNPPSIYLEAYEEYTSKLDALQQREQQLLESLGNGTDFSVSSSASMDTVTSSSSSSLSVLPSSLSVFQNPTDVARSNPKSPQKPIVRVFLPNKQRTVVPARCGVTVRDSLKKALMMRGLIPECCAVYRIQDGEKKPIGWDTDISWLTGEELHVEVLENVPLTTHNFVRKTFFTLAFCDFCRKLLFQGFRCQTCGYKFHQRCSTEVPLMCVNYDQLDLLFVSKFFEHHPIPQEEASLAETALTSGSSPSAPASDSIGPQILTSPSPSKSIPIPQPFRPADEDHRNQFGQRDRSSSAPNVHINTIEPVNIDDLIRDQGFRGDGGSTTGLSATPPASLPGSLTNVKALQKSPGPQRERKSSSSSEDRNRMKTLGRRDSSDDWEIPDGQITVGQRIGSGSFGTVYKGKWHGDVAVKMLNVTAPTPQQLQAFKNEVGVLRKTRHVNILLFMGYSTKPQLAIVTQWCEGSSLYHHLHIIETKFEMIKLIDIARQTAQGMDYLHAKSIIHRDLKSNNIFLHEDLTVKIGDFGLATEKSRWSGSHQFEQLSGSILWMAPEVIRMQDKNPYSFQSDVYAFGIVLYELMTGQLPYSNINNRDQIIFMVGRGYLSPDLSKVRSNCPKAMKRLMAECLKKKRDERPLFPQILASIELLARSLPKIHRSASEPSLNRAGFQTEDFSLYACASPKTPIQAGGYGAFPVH

LOX IMVI = experiment: cells; assay type: functional, cell-based; conditions: Homo sapiens, 24 h
[4] = Inhibition of LPS stimulated TNF-alpha production in mouse RAW264.7 macrophages preincubated for 1 hr followed by LPS stimulation and measured after 24 hrs by EIA; assay type: functional
Procedure, shortened: (§2)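 RAW 264.7 macrophages plated at 2 × 10⁵ cells per well and left overnight. Pretreated 1 h with compound, then stimulated 24 h with lipopolysaccharide. TNF-α in culture supernatant measured by EIA. BAY 11-7082 reference tested at 0.5, 1.0, 5.0 and 10.0 µM. Values are means ± S.D.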

[5] = target: T2, Serine/threonine-protein kinase B-raf; experiment: Inhibition of BRAF V600E mutant (unknown origin) preincubated for 20 mins followed by 33P-ATP addition and measured after 2 hrs by HotSpot kinase assay
[6] = target: T1, Mitogen-activated protein kinase 14; experiment: Inhibition of p38 alpha (unknown origin) using Ser/Thr 15 as substrate incubated for 1 hr in presence of ATP by Z'-Lyte assay
[7] = Cytotoxicity against human IOSE-80PC cells assessed as reduction in cell viability incubated for 24 hrs by MTT assay; assay type: cell-based, IOSE80pc
Procedure, shortened: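 Human ovarian epithelial IOSE-80PC cells grown in RPMI 1640 with FBS and penicillin-streptomycin, seeded at 1 × 10⁵/mL, exposed to a range of compound concentrations in 5-dose mode. Viability read by MTT; IC50 derived.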

[8] = Selectivity index, ratio of IC50 for human IOSE-80PC cells to IC50 for human LOX IMVI cells
Procedure, shortened: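 IC50 against IOSE-80PC normal ovarian epithelial cells (MTT, 5-dose) divided by IC50 against LOX-IMVI melanoma cells (MTT, 24 h compound exposure, means of duplicate experiments ± S.D.).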

[9] = Inhibition of LPS stimulated TNF-alpha production in mouse RAW264.7 macrophages at 1 uM preincubated for 1 hr followed by LPS stimulation and measured after 24 hrs by EIA relative to control; assay type: functional; conditions: time 25 hrs; procedure, shortened: as §2
[10] = Inhibition of LPS stimulated TNF-alpha production in mouse RAW264.7 macrophages at 10 uM preincubated for 1 hr followed by LPS stimulation and measured after 24 hrs by EIA relative to control; assay type: functional; conditions: time 25 hrs; procedure, shortened: as §2
[11] = tested on: Serine/threonine-protein kinase B-raf (Homo sapiens), P15056 [V600E]; experiment: Potency index, ratio of staurosporine IC50 to compound IC50 for inhibition of BRAF V600E mutant (unknown origin)
[12] = target: T1, Mitogen-activated protein kinase 14; experiment: Potency index, ratio of PP2 IC50 to compound IC50 for inhibition of P38 alpha (unknown origin)
RAW264.7 = experiment: Potency index, ratio of BAY 11-7082 IC50 to compound IC50 for inhibition of LPS stimulated TNF-alpha production in mouse RAW264.7 macrophages; assay type: functional

Sequence of Serine/threonine-protein kinase B-raf (Homo sapiens), P15056 [V600E] (P15056 whole entry V600E): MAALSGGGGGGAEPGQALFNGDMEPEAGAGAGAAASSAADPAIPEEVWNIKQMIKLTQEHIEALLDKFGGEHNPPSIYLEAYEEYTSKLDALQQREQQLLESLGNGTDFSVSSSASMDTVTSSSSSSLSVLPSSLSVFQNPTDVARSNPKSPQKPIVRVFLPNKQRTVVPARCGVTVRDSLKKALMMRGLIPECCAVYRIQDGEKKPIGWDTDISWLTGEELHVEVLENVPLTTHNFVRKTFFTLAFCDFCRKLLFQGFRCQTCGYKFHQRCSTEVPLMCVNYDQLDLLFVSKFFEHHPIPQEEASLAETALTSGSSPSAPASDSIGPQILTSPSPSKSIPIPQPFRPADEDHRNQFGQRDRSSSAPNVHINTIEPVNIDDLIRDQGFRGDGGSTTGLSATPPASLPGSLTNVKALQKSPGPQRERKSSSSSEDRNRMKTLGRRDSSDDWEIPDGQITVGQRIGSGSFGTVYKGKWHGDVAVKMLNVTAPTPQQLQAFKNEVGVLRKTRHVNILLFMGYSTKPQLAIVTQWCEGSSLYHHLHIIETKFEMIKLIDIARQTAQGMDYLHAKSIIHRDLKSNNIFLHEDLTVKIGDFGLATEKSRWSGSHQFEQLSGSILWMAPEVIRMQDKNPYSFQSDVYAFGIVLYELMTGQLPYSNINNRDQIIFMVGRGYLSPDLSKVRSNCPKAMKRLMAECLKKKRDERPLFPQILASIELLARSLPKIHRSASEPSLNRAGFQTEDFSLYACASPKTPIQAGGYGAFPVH

inhibition [1] [%]	inhibition [2] [%]	IC50 (LOX IMVI) [µM]	SMILES	further results
101	70.8	6.02	Cc1ccc(S(=O)(=O)NCCCNc2nccc(-c3[nH]c(-c4ccccc4)nc3-c3ccc(Cl)c(O)c3)n2)cc1	IC50 [3]: 0.00804 µM
81	44.4	14.9	COc1cc(-c2nc(-c3ccccc3)[nH]c2-c2ccnc(NCCCNS(=O)(=O)c3cccc4ccccc34)n2)ccc1F	–
–	–	–	Cc1ccc(S(=O)(=O)/C=C/C#N)cc1	IC50 [4]: 5.18 µM
88.2	50.4	18.6	COc1cc(-c2nc(-c3ccccc3)[nH]c2-c2ccnc(NCCCNS(=O)(=O)c3ccc(C)cc3)n2)ccc1Cl	–
–	–	–	O=S(=O)(NCCNc1cc(-c2[nH]c(-c3ccccc3)nc2-c2cccc(O)c2)ccn1)c1ccc(O)cc1	IC50 [5]: 0.032 µM
84.9	58.3	5.11	COc1cc(-c2nc(-c3ccccc3)[nH]c2-c2ccnc(NCCCNS(=O)(=O)c3cccc(F)c3)n2)ccc1Cl	–
101	87.8	26.3	Cc1ccc(S(=O)(=O)NCCCNc2nccc(-c3[nH]c(-c4ccccc4)nc3-c3ccc(F)c(O)c3)n2)cc1	IC50 [3]: 0.00868 µM; IC50 [6]: 0.2 µM
85.1	52.1	60.9	COc1cc(-c2nc(-c3ccccc3)[nH]c2-c2ccnc(NCCCNS(=O)(=O)c3ccc(Cl)cc3)n2)ccc1Cl	–
97.1	85.5	2.3	O=S(=O)(NCCCNc1nccc(-c2[nH]c(-c3ccccc3)nc2-c2ccc(Cl)c(O)c2)n1)c1ccc(F)cc1	IC50 [7]: > 10 µM; Ratio IC50 [8]: > 4.35
101	77.6	36.8	O=S(=O)(NCCCNc1nccc(-c2[nH]c(-c3ccccc3)nc2-c2ccc(Cl)c(O)c2)n1)c1ccc(O)cc1	IC50 [3]: 0.00781 µM
77.3	83.5	4.52	COc1cc(-c2nc(-c3ccccc3)[nH]c2-c2ccnc(NCCCNS(=O)(=O)c3ccccc3)n2)ccc1F	–
81.5	73.4	33.9	COc1cc(-c2nc(-c3ccccc3)[nH]c2-c2ccnc(NCCCNS(=O)(=O)c3ccc(Br)cc3)n2)ccc1F	–
55.9	18.9	1.78	COc1cc(-c2nc(-c3ccccc3)[nH]c2-c2ccnc(NCCCNS(=O)(=O)c3ccc(C(F)(F)F)cc3)n2)ccc1Cl	IC50 [7]: > 10 µM; Ratio IC50 [8]: > 5.62
72.5	82.7	0.9	COc1cc(-c2nc(-c3ccccc3)[nH]c2-c2ccnc(NCCCNS(=O)(=O)c3cccc(F)c3)n2)ccc1F	IC50 [7]: > 10 µM; Ratio IC50 [8]: > 11.1
81	62.1	4.53	COc1cc(-c2nc(-c3ccccc3)[nH]c2-c2ccnc(NCCCNS(=O)(=O)c3ccc(F)cc3)n2)ccc1Cl	–
97	91.4	19.2	O=S(=O)(NCCCNc1nccc(-c2[nH]c(-c3ccccc3)nc2-c2ccc(F)c(O)c2)n1)c1ccc(F)cc1	–
99.4	82.2	2.63	O=S(=O)(NCCCNc1nccc(-c2[nH]c(-c3ccccc3)nc2-c2ccc(Cl)c(O)c2)n1)c1ccccc1	IC50 [3]: 0.00425 µM; IC50 [7]: > 10 µM; Ratio IC50 [8]: > 3.8
93.9	84.9	14.2	O=S(=O)(NCCCNc1nccc(-c2[nH]c(-c3ccccc3)nc2-c2ccc(F)c(O)c2)n1)c1ccc(Cl)cc1	–
89.1	88.5	6.13	COc1ccc(S(=O)(=O)NCCCNc2nccc(-c3[nH]c(-c4ccccc4)nc3-c3ccc(F)c(OC)c3)n2)cc1	–

inhibition [1] [%]	inhibition [2] [%]	IC50 (LOX IMVI) [µM]	SMILES	further results
42.4	48.6	75.2	COc1cc(-c2nc(-c3ccccc3)[nH]c2-c2ccnc(NCCCNS(=O)(=O)c3ccc(C(F)(F)F)cc3)n2)ccc1F	–
98.4	65.4	2.45	O=S(=O)(NCCCNc1nccc(-c2[nH]c(-c3ccccc3)nc2-c2ccc(F)c(O)c2)n1)c1ccc(C(F)(F)F)cc1	IC50 [7]: > 10 µM; Ratio IC50 [8]: > 4.08
80	58.6	7.47	COc1cc(-c2nc(-c3ccccc3)[nH]c2-c2ccnc(NCCCNS(=O)(=O)c3ccccc3)n2)ccc1Cl	–
82.4	79.4	2.59	COc1cc(-c2nc(-c3ccccc3)[nH]c2-c2ccnc(NCCCNS(=O)(=O)c3ccc(C)cc3)n2)ccc1F	–
98.4	87	9.58	O=S(=O)(NCCCNc1nccc(-c2[nH]c(-c3ccccc3)nc2-c2ccc(F)c(O)c2)n1)c1ccccc1	IC50 [3]: 0.00562 µM; IC50 [6]: 0.21 µM
100	84.8	5.66	O=S(=O)(NCCCNc1nccc(-c2[nH]c(-c3ccccc3)nc2-c2ccc(F)c(O)c2)n1)c1ccc(Br)cc1	IC50 [3]: 0.0263 µM; IC50 [6]: 0.33 µM
97.3	73.7	15.5	O=S(=O)(NCCCNc1nccc(-c2[nH]c(-c3ccccc3)nc2-c2ccc(Cl)c(O)c2)n1)c1ccc(Br)cc1	IC50 [3]: 0.0218 µM
96.2	51.1	7.72	O=S(=O)(NCCCNc1nccc(-c2[nH]c(-c3ccccc3)nc2-c2ccc(Cl)c(O)c2)n1)c1cccc2ccccc12	–
88.3	30	23.7	COc1cc(-c2nc(-c3ccccc3)[nH]c2-c2ccnc(NCCCNS(=O)(=O)c3ccc(Br)cc3)n2)ccc1Cl	–
101	92.8	13.9	O=S(=O)(NCCCNc1nccc(-c2[nH]c(-c3ccccc3)nc2-c2ccc(F)c(O)c2)n1)c1ccc(O)cc1	IC50 [3]: 0.00249 µM; IC50 [6]: 0.085 µM; inhibition at 1 µM [9]: 85.2%; inhibition at 10 µM [10]: 96.4%; IC50 [4]: 0.0963 µM; Ratio IC50 [11]: 12.7; Ratio IC50 [12]: 49.8; Ratio IC50 (RAW264.7): 53.8
90	27.1	13.5	COc1cc(-c2nc(-c3ccccc3)[nH]c2-c2ccnc(NCCCNS(=O)(=O)c3cccc4ccccc34)n2)ccc1Cl	–
80.1	84.1	3.96	COc1cc(-c2nc(-c3ccccc3)[nH]c2-c2ccnc(NCCCNS(=O)(=O)c3ccc(F)cc3)n2)ccc1F	–
91.1	54.6	1.8	COc1ccc(S(=O)(=O)NCCCNc2nccc(-c3[nH]c(-c4ccccc4)nc3-c3ccc(Cl)c(OC)c3)n2)cc1	–
99.8	79.8	3.71	O=S(=O)(NCCCNc1nccc(-c2[nH]c(-c3ccccc3)nc2-c2ccc(F)c(O)c2)n1)c1cccc2ccccc12	–
99.7	70.8	61.3	O=S(=O)(NCCCNc1nccc(-c2[nH]c(-c3ccccc3)nc2-c2ccc(Cl)c(O)c2)n1)c1ccc(Cl)cc1	–
99.2	54.3	10.1	O=S(=O)(NCCCNc1nccc(-c2[nH]c(-c3ccccc3)nc2-c2ccc(Cl)c(O)c2)n1)c1ccc(C(F)(F)F)cc1	–
79.2	72.8	83.1	COc1cc(-c2nc(-c3ccccc3)[nH]c2-c2ccnc(NCCCNS(=O)(=O)c3ccc(Cl)cc3)n2)ccc1F	–
101	78.6	33.6	O=S(=O)(NCCCNc1nccc(-c2[nH]c(-c3ccccc3)nc2-c2ccc(Cl)c(O)c2)n1)c1cccc(F)c1	IC50 [3]: 0.0148 µM
100	90.5	7.89	O=S(=O)(NCCCNc1nccc(-c2[nH]c(-c3ccccc3)nc2-c2ccc(F)c(O)c2)n1)c1cccc(F)c1	IC50 [3]: 0.0303 µM; IC50 [6]: 0.14 µM
